High-throughput results: PubChem, Broad Institute
rRNA inh HTS: inhibits bacterial ribosomal RNA function over humanized ribosomes; GFP signal change (wild-type ribosome), % (no concentration beside the values); AID 720706; actives 1.6% (n = 350,000); E. coli WT GFP vs humanized-ribosome RFP mutants, fluorescence, 24 h; active compounds read low; DMSO median 0, no signal -100;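 active = significant combined selectivity score with lowered wild-type GFP, culture density cut under 30%, mutant RFP and density less affected; inactive = any of these conditions unmet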
PGC1a acetyl inh: modulators of PGC1a acetylation. inhibition, % at 15.6 µM. U2OS PGC1a acetylation, AlphaScreen anti-acetyl-lysine; with virally co-expressed GCN5 acetyltransferase. AID 651687. actives 0.17% (n = 350,000);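 active = every replicate shows inhibition of at least 40%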;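 note: 0% = neutral control wells and 100% = positive control wells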
PglD DTNB: blocks C. jejuni PglD acetyltransferase activity; actives 0.098% (n = 360,000); AID 602405; inhibition, % at 12.5 µM; purified PglD enzyme, DTNB colorimetric CoA detection; in the data active = inhibition above about 16%, passing the limit was not always enough
Cneo AK release: Cryptococcus neoformans lysis via adenylate kinase release; actives 0.2% (n = 360,000); lysis activity, % at 15 µM; C. neoformans lysis, adenylate kinase release luminescence, 4 h; normalised: neutral wells 0, clomiphene wells 100;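 active = mean lysis activity across replicates of at least 80%, whatever share of replicates individually reach that level; inactive = mean lysis activity below 80%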
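Schedule: static 4 h at 37 °C with compound, 1 h detection; system: C. neoformans cells; benchmarks: Clomiphene as positive control; buffer or medium: fresh YPD medium; measure: luminescence rise reflecting yeast cell lysis; measured by: luminescent adenylate kinase detection reagent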
Vif imaging: blocks HIV Vif function; HEK293T cells, Vif self-association by quenched fluorescence, imaging, 24 h; inhibition, % at 7.49 µM; actives 0.35% (n = 340,000); in the data active = inhibition above about 50%, passing the limit was not always enough
FGF22 binding-1: FGF22 (human) thermal shift binding; actives 1.5% (n = 340,000); activity (Tm shift, normalised), % at 9.99 µM; AID 651658; recombinant FGF22 thermal shift, SYPRO orange fluorescence; percent of sucrose octasulfate shift, DMSO zero; Q9HCT0;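 active = mean Tm shift, scaled 0 neutral to 100 positive control, at about 1.3% or above, every replicate too, limit read from the data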
Target sequence (Q9HCT0 whole entry, looked up): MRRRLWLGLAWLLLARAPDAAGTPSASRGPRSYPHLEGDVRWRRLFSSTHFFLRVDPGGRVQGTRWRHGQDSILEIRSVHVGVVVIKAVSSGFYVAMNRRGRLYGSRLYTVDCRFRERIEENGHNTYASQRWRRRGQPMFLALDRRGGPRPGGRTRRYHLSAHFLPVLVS
FGF22 binding-2: binders of human FGF22 by thermal shift; actives 2% (n = 1,000); thermal shift activity, °C (ΔTm) at 38 µM; shares compounds with FGF22 binding-1; recombinant FGF22 thermal shift, SYPRO orange fluorescence;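 active = fitted rise in melting shift crosses a set limit at or below the top valid dose tested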
FGF22 TSA: binds human FGF22 shifting its melting temperature | shares compounds with FGF22 binding-1 | Thermal shift assay, SYPRO orange, melting temperature shift | Tm shift (activity), % at 38 µM | 50 tested, under 10 active;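 active = compounds whose fitted dose curve of melting temperature shift rises past a set threshold within the tested doses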
TSA no protein: counter-screen for FGF22 binders: compound-only thermal shift, no protein; compound-only SYPRO orange thermal shift counter-screen; AC50, µM (series often up to 38 µM); actives 2% (n = 1,000); shares compounds with FGF22 binding-1;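 active = rising signal whose fitted curve reaches the 0.54 level within the top valid dose, showing a melting point, actives reach about 13 µM in these data; inactive = the rest, including activity in the opposite direction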; note: value is where the raw curve crosses a fixed level and not half-maximal
* hit, by the source's call; i = inactive; ? = inconclusive; / = no result given; [ ] = dose if it differs, or a comment. An excerpt weighted towards active compounds, which were near 2.9% of everything screened.

SMILES	rRNA inh HTS	PGC1a acetyl inh	PglD DTNB	Cneo AK release	Vif imaging	FGF22 binding-1	FGF22 binding-2	TSA no protein	others
Cc1cc(C)cc(C(=O)NCC(=O)N2CCN(c3cccc(Cl)c3)CC2)c1	-6	/	0	0	-9	37*	0.15	i
Cc1cc(C)cc(N(CC(=O)NC2CCC(C)CC2)S(=O)(=O)c2c(C)noc2C)c1 (stereo not given)	-4	4	0	4	15	1.4*	-0.055	i
CC(=O)Nc1ccc(S(=O)(=O)Nc2nc3ccc([N+](=O)[O-])cc3s2)cc1	4	-7	/	/	4	3.4*	-0.15	i
C[C@H](O)C#Cc1ccc2c(c1)O[C@@H](CN(C)C(=O)c1ccncc1)[C@H](C)CN([C@H](C)CO)S2(=O)=O	6	11	4	0	/	0	/	/
Cc1noc(C)c1NC(=O)N(C)C[C@H]1Oc2ccc(NC(=O)Nc3ccc4c(c3)OCO4)cc2C(=O)N([C@@H](C)CO)C[C@H]1C	4	-1	1	1	/	0	/	/
O=C(Nc1cc(Cl)cc(Cl)c1)N[C@@H]1CC[C@@H](CCNS(=O)(=O)c2cccc(F)c2)O[C@H]1CO	-59	1	3	4	/	2.6*	-0.22[42 µM]	i	FGF22 TSA=0
CCc1ccc(C(=O)NCc2cnn(C)c2)s1	4	2	1	-11	21	3.2*	0.2	i
CN(C)c1ccc2c(c1)[C@@H]1C[C@@H](CC(=O)NCc3ccccc3F)O[C@@H](CO)[C@@H]1O2	-2	-13	4	0	/	0	/	/
CC(=O)N1[C@@H]2CN(C(=O)NC(C)C)C[C@H]1C2c1ccccc1 (stereo not given in full)	1	/	/	/	/	/	/	/
C[C@H]1CN([C@@H](C)CO)C(=O)c2cccc(NS(=O)(=O)c3ccc(F)cc3)c2O[C@@H]1CN(C)S(=O)(=O)c1ccccc1	-2	4	-3	-4	/	0	/	/
COC(=O)c1ccccc1NC(=O)C/C(C)=N/NC(=O)Cc1ccc(Cl)cc1	5	/	-2	-1	8	0	/	/
CC(C)(C)NC(=O)N1CCC(CO)(Cc2ccccc2Cl)CC1	-10	3	4	-6	1	1.5*	-0.031	i
CCS(=O)(=O)N1[C@H](CO)[C@H](c2ccc(C3=CCCCC3)cc2)[C@@H]1C#N	4	2	0	2	/	0	/	/
C[C@@H]1CN([C@H](C)CO)S(=O)(=O)c2ccc(C3=CCCC3)cc2O[C@@H]1CN(C)C(=O)c1cnccn1	-5	-2	-2	-3	/	0	/	/
COc1ccc(N2C(=O)C(CC(=O)Nc3ccccc3)N(Cc3ccc4c(c3)OCO4)C2=O)cc1 (stereo not given)	-4	3	5	0	8	1.4*	0.043	i
COc1cccc(S(=O)(=O)N(C)C[C@H]2OCc3ccccc3-c3ccccc3C(=O)N([C@H](C)CO)C[C@@H]2C)c1	10	-16	-1	0	/	0	/	/
CC(=O)Nc1ccc(NC(=O)C2CCN(C(=O)c3ccc([N+](=O)[O-])cc3)CC2)cc1	-6	/	/	/	-2	0	/	/
NC(N)=Nc1nc(-c2ccccc2)c2ccccc2n1	2	0	2	0	-1	0	/	/
O=C(N/N=C/c1cccs1)c1ccccn1	/	/	/	/	0	/	/	/
O=C(Nc1ccc(F)cc1)N[C@@H]1C[C@@H]2O[C@@H](CO)CC[C@@H]2O[C@@H]1CCc1ccc(C2=CCCC2)cc1	/	-28	/	/	/	/	/	/
CC(=O)Nc1cccc(NC(=O)c2ccc3[nH]c(C)c(C)c3c2)c1	-4	/	-4	-3	0	1.9*	-0.012	i	FGF22 TSA=0
CCNC(=O)C[C@@H]1CC[C@H]2[C@H](COc3ccc(NC(=O)Nc4ccc(Cl)cc4)cc3C(=O)N2C)O1	-4	-5	3	1	/	1.2*	-0.09	i	FGF22 TSA=0
CCC(C)[C@H](NC(=O)N1CCn2c1nc1ccccc12)C(=O)NCCc1ccccc1 (stereo not given in full)	-1	3	-3	10	3	14*	0.016	i
COc1cc(C)c2c(c1C=O)Oc1c(c(C)c(O)c3c1C(O)OC3=O)OC2=O (stereo not given)	/	-6	5	0	0	2.1*	0.067	i
COc1ccc(CCNC(=O)c2cc(S(=O)(=O)N3CCCCC3)ccc2Cl)cc1	9	-16	3	0	0	0	/	/
CSc1ccc(/C=N/NC(=O)c2ccc3nc[nH]c3c2)cc1	-6	3	3	-5	-1	2.2*	/	i	FGF22 TSA=0
Cc1ccc(S(=O)(=O)N[C@H]2C=C[C@H](CC(=O)N3CCN(c4ccccc4)CC3)O[C@@H]2CO)cc1	-3	-1	-3	1	/	0	/	/
COc1cccc(NC(=O)N2C[C@H](O)COC[C@@H]3O[C@@H](CC(=O)NC4CCC4)CC[C@H]32)c1	1	1	8	-2	/	1.4*	-0.12	i
O=C(C[C@@H]1C[C@H]2c3cc(NC(=O)Nc4ccccc4F)ccc3O[C@H]2[C@@H](CO)O1)NCCc1ccccc1	-2	5	-2	22	/	0	/	/
CCOc1ccccc1NC(=O)c1cccc2ccccc12	-7	/	-6	-1	?	0	/	/
